Experimental data as given in ChEMBL document CHEMBL1137548, “Synthesis and evaluation of naphthyridine compounds as antimalarial agents” (Bioorg Med Chem Lett, 2007).

What was measured:
[1] = system: Mastomys coucha; experiment: Toxicity against Mastomys coucha assessed as methemoglobin levels at 15 mg/kg after 3 days; type: organism-based; design: dose 15 mg/kg; conditions: in vivo, 72 h
Outline: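 Mastomys coucha dosed at 15 mg/kg per day for 3 days, then blood methemoglobin measured as % MetHb. A vehicle group served as control. Values are mean±SEM per group from a set of three experiments.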

[2] = Therapeutic index, ratio of LD50 for Swiss mice (Mus musculus) to […] for Plasmodium berghei infected Swiss mice (Mus musculus); conditions: read-out: Ratio LD50/ED50
Outline: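 Ratio of acute LD50 to P. berghei ED50 in mice. LD50: one injection into four non-infected random-bred Swiss mice, deaths scored at 10 days. ED50: i.p. dosing once daily for 4 days, starting 1 h after i.p. parasite inoculation. Parasite growth inhibition is taken against vehicle-treated controls, and the value is read from % of control versus log dose.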

[3] = Toxicity in Swiss mouse after 10 days; type: organism-based; conditions: in vivo
Outline: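 Acute toxicity: a single drug injection into four non-infected random-bred Swiss mice, with deaths recorded 10 days after injection.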

[4] = system: Plasmodium berghei; experiment: Antimalarial activity against Plasmodium berghei infected Swiss mice (Mus musculus) by intraperitoneal dose; type: functional; conditions: ip
Outline: (§1)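 Infected mice dosed i.p. once daily for 4 days, with the first dose 1 h after i.p. inoculation with parasites. ED50 is the dose giving 50% inhibition of parasite growth versus vehicle-treated controls (equal volume of vehicle), read from a plot of activity (% of control) against log dose. P. berghei is the sensitive strain and P. yoelii nigeriensis the multidrug-resistant strain.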

[5] = system: Plasmodium yoelii nigeriensis; experiment: Antimalarial activity against Plasmodium yoelii nigeriensis infected Swiss mice (Mus musculus) by intraperitoneal dose; type: functional; conditions: ip; outline: as §1
[6] = system: Plasmodium falciparum; experiment: Antimalarial activity against chloroquine-resistant Plasmodium falciparum W2; type: functional, organism-based

Structure (SMILES)	Activity [1]	selectivity ratio [2]	LD50 at 240 h [3]	ED50 [4]	ED50 [5]	IC50 [6]
CCOc1cc(NC(C)(C)CCCN)c2ncccc2n1	-0.12%	163	155 mg/kg	0.95 mg/kg	0.89 mg/kg	0.077 µM
CCOc1cc(NC2(CCCN)CC2)c2nc(OC)ccc2n1	-0.1%	> 278	> 200 mg/kg	0.72 mg/kg	0.65 mg/kg	0.045 µM
CCOc1cc(NC2(CCCN)CC2)c2nc(C(F)(F)F)ccc2n1	0.095%	> 267	> 200 mg/kg	0.75 mg/kg	0.68 mg/kg	0.058 µM
CC(C)Oc1cc(NC2(CCCN)CC2)c2nc(C(F)(F)F)ccc2n1	0.14%	> 769	> 200 mg/kg	0.26 mg/kg	0.23 mg/kg	0.055 µM
CC(C)Oc1cc(NC(C)(C)CCCN)c2ncccc2n1	-0.15%	506	167 mg/kg	0.33 mg/kg	0.28 mg/kg	0.11 µM
CCOc1cc(NC2(CCCN)CC2)c2ncccc2n1	-0.12%	183	161 mg/kg	0.88 mg/kg	1 mg/kg	0.072 µM
CC(C)Oc1cc(NC2(CCCN)CC2)c2ncccc2n1	-0.1%	603	175 mg/kg	0.29 mg/kg	0.38 mg/kg	0.1 µM
COc1cc(NC2(CCCN)CC2)c2ncccc2n1	0.1%	91	145 mg/kg	1.6 mg/kg	1.4 mg/kg	0.057 µM
COc1ccc2nc(OC(C)C)cc(NC3(CCCN)CC3)c2n1	-0.12%	> 645	> 200 mg/kg	0.31 mg/kg	0.41 mg/kg	0.047 µM
COc1cc(NC(C)(C)CCCN)c2nc(C(F)(F)F)ccc2n1	-0.11%	> 133	> 200 mg/kg	1.5 mg/kg	1.7 mg/kg	0.021 µM
COc1cc(NC(C)(C)CCCN)c2nc(OC)ccc2n1	0.13%	> 125	> 200 mg/kg	1.6 mg/kg	2 mg/kg	0.033 µM
COc1cc(NC(C)(C)CCCN)c2ncccc2n1	0.1%	72	130 mg/kg	1.8 mg/kg	2.1 mg/kg	0.065 µM
CCN(CC)CCCC(C)Nc1ccnc2cc(Cl)ccc12 (stereo unspecified) [CHLOROQUINE]				2 mg/kg		
COc1cc(NC(C)CCCN)c2ncccc2c1 (stereo unspecified) [PRIMAQUINE]	3.4%		55 mg/kg			> 10 µM
